Data published in ChEMBL document CHEMBL4732233, “Faropenem reacts with serine and metallo-β-lactamases to give multiple products” (Eur J Med Chem, 2021).

Experiments:
[1] = Drug metabolism assessed as VIM-2 (unknown origin)-mediated compound hydrolysis by measuring (2R)-2-((1S,2R)-1-carboxy-2-hydroxypropyl)-5-((R)-tetrahydrofuran-2-yl)-2,5-dihydrothiazole-4-carboxylic acid formation at 5 mM incubated for 5 mins by 1H-NMR based analysis; type: ADME; settings: bacteria, 5000 µM
[2] = Drug metabolism assessed as VIM-1 (unknown origin)-mediated compound hydrolysis by measuring (R)-2-((1S,2R)-1-carboxy-2-hydroxypropyl)-5-((R)-tetrahydrofuran-2-yl)-2,3-dihydrothiazole-4-carboxylic acid formation at 5 mM incubated for 5 mins by 1H-NMR based analysis; type: ADME; settings: bacteria, 5000 µM
[3] = Drug metabolism assessed as OXA-48 (unknown origin)-mediated compound hydrolysis by measuring (S)-2-((1S,2R)-1-carboxy-2-hydroxypropyl)-5-((R)-tetrahydrofuran-2-yl)-2,3-dihydrothiazole-4-carboxylic acid formation at 5 mM incubated for 55 mins by 1H-NMR based analysis; type: ADME; settings: bacteria, 5000 µM
Summary of the method: (§1)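 Reaction of OXA-48 (5 μM) with 5 mM faropenem for 55 min in 50 mM sodium phosphate pH 7.5, 10% (v/v) D2O. Products assigned from methyl group resonances in 700 MHz 1H NMR spectra.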

[4] = Drug metabolism assessed as OXA10 (unknown origin)-mediated compound hydrolysis by measuring (S)-2-((1S,2R)-1-carboxy-2-hydroxypropyl)-5-(4-hydroxybutylidene)-2,5-dihydrothiazole-4-carboxylic acid formation at 5 mM incubated for 16 hrs by 1H-NMR based analysis; type: ADME; settings: bacteria, 5000 µM
Summary of the method: (§2)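 OXA-10 at 5 μM with 5 mM faropenem, incubated 16 h in 50 mM sodium phosphate, pH 7.5, 10% (v/v) D2O. Product formation read by 1H NMR (700 MHz) methyl group resonances.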

[5] = tested on: Mycobacterium tuberculosis H37Rv
[6] = Drug metabolism assessed as OXA-48 (unknown origin)-mediated compound hydrolysis by measuring (S)-2-((1S,2R)-1-carboxy-2-hydroxypropyl)-5-(4-hydroxybutylidene)-2,5-dihydrothiazole-4-carboxylic acid formation at 5 mM incubated for 55 mins by 1H-NMR based analysis; type: ADME; settings: bacteria, 5000 µM; summary of the method: as §1
[7] = tested on: Bradyrhizobium japonicum; settings: USDA110
[8] = Inhibition of KPC-2 (unknown origin); design: species or system Bacteria
[9] = Drug metabolism assessed as KPC-2 (unknown origin)-mediated compound hydrolysis by measuring (S)-2-((1S,2R)-1-carboxy-2-hydroxypropyl)-5-(4-hydroxybutylidene)-2,5-dihydrothiazole-4-carboxylic acid formation at 5 mM incubated for 72 mins by 1H-NMR based analysis; type: ADME; settings: bacteria, 1.2 h, 5000 µM
[10] = Drug metabolism assessed as OXA-23 (unknown origin)-mediated compound hydrolysis by measuring (R)-2-((1S,2R)-1-carboxy-2-hydroxypropyl)-5-(4-hydroxybutylidene)-2,5-dihydrothiazole-4-carboxylic acid formation at 2 mM incubated for 15 mins by 1H-NMR based analysis; type: ADME; settings: bacteria, 0.25 h, 2000 µM
[11] = Drug metabolism assessed as NDM-1 (unknown origin)-mediated compound hydrolysis by measuring (R)-2-((1S,2R)-1-carboxy-2-hydroxypropyl)-5-(4-hydroxybutylidene)-2,5-dihydrothiazole-4-carboxylic acid formation at 5 mM incubated for 5 mins by 1H-NMR based analysis; type: ADME; settings: bacteria, 5000 µM
Summary of the method: (§3)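 NDM-1 used at 5 μM with 5 mM faropenem, 5 min incubation, in 50 mM sodium phosphate, pH 7.5, 10% (v/v) D2O. Degradation products monitored by 700 MHz 1H NMR via methyl group signals.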

[12] = tested on: Bacteria
[13] = Drug metabolism assessed as OXA10 (unknown origin)-mediated compound hydrolysis by measuring (S)-2-((1S,2R)-1-carboxy-2-hydroxypropyl)-5-((R)-tetrahydrofuran-2-yl)-2,3-dihydrothiazole-4-carboxylic acid formation at 5 mM incubated for 16 hrs by 1H-NMR based analysis; type: ADME; settings: bacteria, 5000 µM; summary of the method: as §2
[14] = tested on: Bacteria; remark: listed apart in the source
[15] = tested on: Klebsiella pneumoniae
[16] = Drug metabolism assessed as VIM-2 (unknown origin)-mediated compound hydrolysis by measuring (S)-2-((1S,2R)-1-carboxy-2-hydroxypropyl)-5-((R)-tetrahydrofuran-2-yl)-2,3-dihydrothiazole-4-carboxylic acid formation at 5 mM incubated for 5 mins by 1H-NMR based analysis; type: ADME; settings: bacteria, 5000 µM
[17] = Drug metabolism assessed as NDM-1 (unknown origin)-mediated compound hydrolysis by measuring (R)-2-((1S,2R)-1-carboxy-2-hydroxypropyl)-5-((R)-tetrahydrofuran-2-yl)-2,3-dihydrothiazole-4-carboxylic acid formation at 5 mM incubated for 5 mins by 1H-NMR based analysis; type: ADME; settings: bacteria, 5000 µM; summary of the method: as §3
[18] = tested on: Bacteria; remark: listed apart in the source
[19] = Drug metabolism assessed as VIM-1 (unknown origin)-mediated compound hydrolysis by measuring (2R)-2-((1S,2R)-1-carboxy-2-hydroxypropyl)-5-((R)-tetrahydrofuran-2-yl)-2,5-dihydrothiazole-4-carboxylic acid formation at 5 mM incubated for 5 mins by 1H-NMR based analysis; type: ADME; settings: bacteria, 5000 µM
[20] = Drug metabolism assessed as VIM-1 (unknown origin)-mediated compound hydrolysis by measuring (S)-2-((1S,2R)-1-carboxy-2-hydroxypropyl)-5-(4-hydroxybutylidene)-2,5-dihydrothiazole-4-carboxylic acid formation at 5 mM incubated for 5 mins by 1H-NMR based analysis; type: ADME; settings: bacteria, 5000 µM
[21] = Drug metabolism assessed as OXA-23 (unknown origin)-mediated compound hydrolysis by measuring (S)-2-((1S,2R)-1-carboxy-2-hydroxypropyl)-5-(4-hydroxybutylidene)-2,5-dihydrothiazole-4-carboxylic acid formation at 2 mM incubated for 15 mins by 1H-NMR based analysis; type: ADME; settings: bacteria, 0.25 h, 2000 µM
[22] = Drug metabolism assessed as OXA-48 (unknown origin)-mediated compound hydrolysis by measuring (R)-2-((1S,2R)-1-carboxy-2-hydroxypropyl)-5-((R)-tetrahydrofuran-2-yl)-2,3-dihydrothiazole-4-carboxylic acid formation at 5 mM incubated for 55 mins by 1H-NMR based analysis; type: ADME; settings: bacteria, 5000 µM; summary of the method: as §1
[23] = Drug metabolism assessed as VIM-2 (unknown origin)-mediated compound hydrolysis by measuring (S)-2-((1S,2R)-1-carboxy-2-hydroxypropyl)-5-(4-hydroxybutylidene)-2,5-dihydrothiazole-4-carboxylic acid formation at 5 mM incubated for 5 mins by 1H-NMR based analysis; type: ADME; settings: bacteria, 5000 µM
[24] = Drug metabolism assessed as VIM-2 (unknown origin)-mediated compound hydrolysis by measuring (R)-2-((1S,2R)-1-carboxy-2-hydroxypropyl)-5-((R)-tetrahydrofuran-2-yl)-2,3-dihydrothiazole-4-carboxylic acid formation at 5 mM incubated for 5 mins by 1H-NMR based analysis; type: ADME; settings: bacteria, 5000 µM
[25] = tested on: Bacteria; remark: listed apart in the source
[26] = tested on: Bacteria; remark: listed apart in the source
[27] = tested on: Bradyrhizobium japonicum; settings: USDA110; remark: listed apart in the source
[28] = tested on: Mycobacterium tuberculosis H37Rv; remark: listed apart in the source
[29] = tested on: Klebsiella pneumoniae; remark: listed apart in the source

C[C@@H](O)[C@H]1C(=O)N2C(C(=O)O)=C([C@H]3CCCO3)S[C@H]12 [FAROPENEM]
Drug metabolism [1]: Metabolite_Detected | Drug metabolism [2]: Metabolite_Detected | Drug metabolism [3]: Metabolite_Detected | Drug metabolism [4]: Metabolite_Detected | kcat/Km [5]: 40000 M⁻¹ s⁻¹ | Drug metabolism [6]: Metabolite_Detected | kcat [7]: 2 s⁻¹ | Ki [8]: 44.1 µM | Drug metabolism [9]: Metabolite_Detected | Drug metabolism [10]: Metabolite_Detected | Drug metabolism [11]: Metabolite_Detected | kcat [12]: 36.7 s⁻¹ | Drug metabolism [13]: Metabolite_Detected | Km [14]: 5.11 µM | kcat/Km [15]: 150000 M⁻¹ s⁻¹ | Drug metabolism [16]: Metabolite_Detected | Drug metabolism [17]: Metabolite_Detected | kcat [18]: 3.71 s⁻¹ | Drug metabolism [19]: Metabolite_Detected | Drug metabolism [20]: Metabolite_Detected | Drug metabolism [21]: Metabolite_Detected | Drug metabolism [22]: Metabolite_Detected | Drug metabolism [23]: Metabolite_Detected | Drug metabolism [24]: Metabolite_Detected | kcat/Km [25]: 220000 M⁻¹ s⁻¹ | kcat/Km [26]: 1.2e+06 M⁻¹ s⁻¹ | kcat/Km [27]: 8000 M⁻¹ s⁻¹ | Km [28]: 23 µM | Km [29]: 99 µM
